Paper PMC7058367 (Biochemical pharmacology, 2018)
Where two headings read alike, the source gives them in different places.

Columns and labels:
[1] = system: GluN1 CTD in neurons expressing GluN1-GFP, GluN2A and GluN1-mCherry; experiment: CTD-FRET; assay type: cell-based, rat; conditions: 75 µM compound, absence of agonists, imaged 10 min after application (Fig. 8)
Summary of the method: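 Rat primary hippocampal neurons were transfected at DIV 7-10 with ~2 µg total DNA (GluN1-GFP, GluN2A, GluN1-mCherry) by lipofection and imaged at 16-18 DIV in 0.87x HBSS, 5 mM HEPES, 1 mM glucose, 2.5 mM MgCl2, 0.5 mM CaCl2. Baseline and 10 min post-compound two-photon FLIM images were taken, each neuron imaged twice, compounds interleaved. Lifetimes were fit single-exponential and analysed blind; two preparations pooled.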

[2] = target: GluN1/GluN2A^ΔCTD receptors (Rattus norvegicus, UniProt P35439+Q00959); assay type: cell-based
Summary of the method: (§1)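 Xenopus laevis oocytes were injected with GluN1a:GluN2 RNA at a 1:3 molar ratio (15-30 ng total; 10-20-fold more for CTD-deleted subunits) and kept in ND-96 at 17 °C for 1-5 days. TEVC was run at -60 mV in 116 mM NaCl, 2 mM KCl, 0.3 mM BaCl2, 5 mM HEPES, pH 7.4. […] Full-length controls came from the same batch and day; mean ± s.e.m.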

[3] = target: GluN1^ΔCTD/GluN2C receptors (Rattus norvegicus, UniProt P35439+Q00961); assay type: cell-based; conditions: 50 µM compound; 10 µM L-glutamate/10 µM glycine (Fig. 1D)
Summary of the method: as §1

GluN1/GluN2C receptors = GluN1/GluN2C receptors (Rattus norvegicus, UniProt P35439+Q00961); assay type: cell-based; conditions: 5 mM EGTA injected vs controls (Fig. 6C, G)
Summary of the method: (§2)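 Oocytes expressed wild-type GluN1a/GluN2 receptors from 15-30 ng RNA (1:3 molar) and were held in ND-96 at 17 °C for 1-5 days. For Ca2+ chelation, 5 mM EGTA (50 nL) was injected 1-2 h before recording, with uninjected and water-injected oocytes as controls. TEVC was run at -60 mV in 116 mM NaCl, 2 mM KCl, 0.3 mM BaCl2, 5 mM HEPES (pH 7.4). […] Values are mean ± s.e.m.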

[4] = target: GluN1^ΔCTD/GluN2D receptors (Rattus norvegicus, UniProt P35439+Q62645); assay type: cell-based; conditions: 50 µM compound; 10 µM L-glutamate/10 µM glycine (Fig. 1D)
Summary of the method: (§3)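 Xenopus laevis oocytes were injected with GluN1a and GluN2 RNA at a 1:3 molar ratio. The CTD was removed by a stop codon at GluN1 838K or GluN2C 855K, and 10-20-fold more RNA than wild type was injected. Oocytes were kept in ND-96 at 17 °C for 1-5 days. TEVC was run at -60 mV in Ba2+ buffer (pH 7.4). […] Full-length receptors were run alternately on the same day and oocyte batch. Values are mean ± s.e.m.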

GluN1/GluN2A receptors = GluN1/GluN2A receptors (Rattus norvegicus, UniProt P35439+Q00959); assay type: cell-based
Summary of the method: as §1

[5] = target: GluN1/GluN2B^ΔCTD receptors (Rattus norvegicus, UniProt P35439+Q00960); assay type: cell-based; conditions: 50 µM compound; 10 µM L-glutamate/10 µM glycine (Fig. 1C)
GluN1/GluN2B receptors = GluN1/GluN2B receptors (Rattus norvegicus, UniProt P35439+Q00960); assay type: cell-based
[6] = target: GluN1/GluN2C^ΔCTD receptors (Rattus norvegicus, UniProt P35439+Q00961); experiment: Two-electrode voltage clamp of GluN2C CTD-deleted receptors; assay type: cell-based; conditions: 50 µM compound; 10 µM L-glutamate/10 µM glycine (Fig. 1B,C)
Summary of the method: as §3

[7] = target: GluN1/GluN2D^ΔCTD receptors (Rattus norvegicus, UniProt P35439+Q62645); assay type: cell-based; conditions: 50 µM compound; 10 µM L-glutamate/10 µM glycine (Fig. 1C)
[8] = system: GluN1/GluN2D^ΔCTD receptors; assay type: cell-based, rat; conditions: 50 µM compound; compared to wildtype
[9] = target: GluN1^ΔCTD/GluN2B receptors (Rattus norvegicus, UniProt P35439+Q00960); assay type: cell-based; conditions: 50 µM compound; 10 µM L-glutamate/10 µM glycine (Fig. 1D)
Summary of the method: as §1

[10] = target: GluN1^ΔCTD/GluN2A receptors (Rattus norvegicus, UniProt P35439+Q00959); assay type: cell-based; conditions: 50 µM compound; 10 µM L-glutamate/10 µM glycine (Fig. 1D)
Summary of the method: as §1

GluN1/GluN2D receptors = GluN1/GluN2D receptors (Rattus norvegicus, UniProt P35439+Q62645); assay type: cell-based; conditions: 5 mM EGTA injected vs controls (Fig. 6D, H)
Summary of the method: as §2

[11] = 2 µM PMA for 10 minutes, 50 µM UBP684, 100 µM PS (Fig. 7E, F)
[12] = 10 µM FSK and 1 mM IBMX for 10 minutes, 50 µM UBP684, 100 µM PS (Fig. 7B, C)
[13] = 50 µM compound, control media for U73122 experiment (Fig. 6I)

Sequence of GluN1^ΔCTD/GluN2C receptors (Q00961 20-1237, stated change not applied, other chains not shown): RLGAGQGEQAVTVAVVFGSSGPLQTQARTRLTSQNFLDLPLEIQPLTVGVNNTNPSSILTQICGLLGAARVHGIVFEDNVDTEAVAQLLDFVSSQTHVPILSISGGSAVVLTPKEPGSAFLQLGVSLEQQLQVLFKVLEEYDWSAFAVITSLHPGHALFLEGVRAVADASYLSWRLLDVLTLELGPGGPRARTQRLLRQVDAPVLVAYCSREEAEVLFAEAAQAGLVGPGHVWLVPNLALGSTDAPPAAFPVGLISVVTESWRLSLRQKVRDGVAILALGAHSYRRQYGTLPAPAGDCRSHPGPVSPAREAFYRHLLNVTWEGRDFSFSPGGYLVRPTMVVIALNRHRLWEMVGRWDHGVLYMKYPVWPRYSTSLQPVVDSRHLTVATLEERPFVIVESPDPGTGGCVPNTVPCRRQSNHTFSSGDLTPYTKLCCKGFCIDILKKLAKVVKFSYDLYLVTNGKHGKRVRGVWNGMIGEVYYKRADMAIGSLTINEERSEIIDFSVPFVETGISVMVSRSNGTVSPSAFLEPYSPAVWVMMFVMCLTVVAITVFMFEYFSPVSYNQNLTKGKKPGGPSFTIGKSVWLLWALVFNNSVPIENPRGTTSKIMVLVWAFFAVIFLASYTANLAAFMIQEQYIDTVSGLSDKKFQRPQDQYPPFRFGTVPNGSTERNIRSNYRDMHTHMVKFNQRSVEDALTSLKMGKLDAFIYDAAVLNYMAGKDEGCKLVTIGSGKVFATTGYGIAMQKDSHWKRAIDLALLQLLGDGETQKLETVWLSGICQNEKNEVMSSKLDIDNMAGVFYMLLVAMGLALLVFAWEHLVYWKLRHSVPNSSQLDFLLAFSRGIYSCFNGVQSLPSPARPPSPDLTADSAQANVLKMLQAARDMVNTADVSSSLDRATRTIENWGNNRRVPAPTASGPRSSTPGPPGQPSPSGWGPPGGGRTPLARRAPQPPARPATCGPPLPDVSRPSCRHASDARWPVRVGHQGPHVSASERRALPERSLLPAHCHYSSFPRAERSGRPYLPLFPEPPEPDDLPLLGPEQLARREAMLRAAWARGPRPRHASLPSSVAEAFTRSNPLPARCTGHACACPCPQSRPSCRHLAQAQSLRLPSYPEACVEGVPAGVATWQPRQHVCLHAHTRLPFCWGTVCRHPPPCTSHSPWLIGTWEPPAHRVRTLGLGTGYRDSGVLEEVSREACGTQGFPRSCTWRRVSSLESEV
Sequence of GluN1/GluN2C receptors (Q00961 20-1237, other chains not shown): as the sequence (Q00961 20-1237, stated change not applied, other chains not shown) above
Sequence of GluN1^ΔCTD/GluN2D receptors (Q62645 28-1323, stated change not applied, other chains not shown): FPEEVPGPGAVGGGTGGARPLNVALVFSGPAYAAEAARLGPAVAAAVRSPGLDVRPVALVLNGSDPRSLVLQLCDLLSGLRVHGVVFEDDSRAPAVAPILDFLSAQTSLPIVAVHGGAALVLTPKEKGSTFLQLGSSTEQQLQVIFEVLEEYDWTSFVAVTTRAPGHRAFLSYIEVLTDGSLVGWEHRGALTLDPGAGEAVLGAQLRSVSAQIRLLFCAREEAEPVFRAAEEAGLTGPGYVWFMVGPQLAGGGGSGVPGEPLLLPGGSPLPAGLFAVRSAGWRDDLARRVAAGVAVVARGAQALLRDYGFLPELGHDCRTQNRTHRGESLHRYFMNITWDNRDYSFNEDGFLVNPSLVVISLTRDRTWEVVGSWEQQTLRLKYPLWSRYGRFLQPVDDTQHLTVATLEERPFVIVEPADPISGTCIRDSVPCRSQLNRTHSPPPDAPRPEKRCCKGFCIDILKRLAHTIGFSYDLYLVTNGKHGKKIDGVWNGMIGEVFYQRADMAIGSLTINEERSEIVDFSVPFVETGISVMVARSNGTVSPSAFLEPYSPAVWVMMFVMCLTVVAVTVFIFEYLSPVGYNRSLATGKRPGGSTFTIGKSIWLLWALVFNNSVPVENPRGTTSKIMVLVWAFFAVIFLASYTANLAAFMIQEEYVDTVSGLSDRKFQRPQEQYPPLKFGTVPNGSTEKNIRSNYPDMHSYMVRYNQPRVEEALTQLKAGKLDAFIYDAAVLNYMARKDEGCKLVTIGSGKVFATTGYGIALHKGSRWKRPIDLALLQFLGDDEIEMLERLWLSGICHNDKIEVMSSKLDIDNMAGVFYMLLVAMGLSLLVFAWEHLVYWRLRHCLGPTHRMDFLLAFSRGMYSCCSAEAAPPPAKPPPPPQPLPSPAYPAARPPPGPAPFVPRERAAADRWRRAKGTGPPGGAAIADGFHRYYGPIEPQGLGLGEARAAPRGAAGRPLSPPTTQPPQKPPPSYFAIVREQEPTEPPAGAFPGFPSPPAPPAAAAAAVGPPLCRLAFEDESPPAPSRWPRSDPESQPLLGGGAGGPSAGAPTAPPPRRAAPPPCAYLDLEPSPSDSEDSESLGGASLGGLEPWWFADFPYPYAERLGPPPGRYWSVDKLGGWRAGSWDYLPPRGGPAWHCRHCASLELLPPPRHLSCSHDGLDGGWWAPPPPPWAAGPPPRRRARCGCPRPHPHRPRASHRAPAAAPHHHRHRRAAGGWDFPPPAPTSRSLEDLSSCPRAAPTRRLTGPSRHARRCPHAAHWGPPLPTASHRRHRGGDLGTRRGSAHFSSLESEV
Sequence of GluN1/GluN2D receptors (Q62645 28-1323, other chains not shown): as the sequence (Q62645 28-1323, stated change not applied, other chains not shown) above
Sequence of GluN1/GluN2D^ΔCTD receptors (Rattus norvegicus, UniProt P35439+Q62645) (Q62645 28-869 limits assumed, stated change not applied, other chains not shown): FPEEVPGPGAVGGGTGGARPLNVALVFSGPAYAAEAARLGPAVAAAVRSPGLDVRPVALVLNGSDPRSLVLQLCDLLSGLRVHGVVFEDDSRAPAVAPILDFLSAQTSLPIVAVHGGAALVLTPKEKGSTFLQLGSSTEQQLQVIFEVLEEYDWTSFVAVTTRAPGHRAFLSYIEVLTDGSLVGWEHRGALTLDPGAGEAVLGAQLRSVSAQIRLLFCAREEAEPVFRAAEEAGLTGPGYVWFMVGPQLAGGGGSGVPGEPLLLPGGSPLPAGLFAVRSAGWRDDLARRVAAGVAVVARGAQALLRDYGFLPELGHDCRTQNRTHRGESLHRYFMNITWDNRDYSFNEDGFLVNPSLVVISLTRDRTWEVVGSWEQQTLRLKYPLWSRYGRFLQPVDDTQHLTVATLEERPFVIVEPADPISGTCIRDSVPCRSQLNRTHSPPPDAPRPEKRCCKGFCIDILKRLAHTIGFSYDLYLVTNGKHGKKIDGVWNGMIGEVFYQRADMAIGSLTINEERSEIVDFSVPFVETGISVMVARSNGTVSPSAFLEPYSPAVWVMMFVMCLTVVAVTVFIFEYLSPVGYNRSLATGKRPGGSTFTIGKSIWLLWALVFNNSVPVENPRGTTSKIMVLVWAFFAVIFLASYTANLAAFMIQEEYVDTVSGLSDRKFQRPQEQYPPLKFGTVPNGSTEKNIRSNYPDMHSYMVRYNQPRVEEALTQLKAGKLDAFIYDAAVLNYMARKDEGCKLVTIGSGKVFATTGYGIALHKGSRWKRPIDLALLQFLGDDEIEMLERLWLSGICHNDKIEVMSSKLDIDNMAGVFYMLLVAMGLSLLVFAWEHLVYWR
Sequence of GluN1/GluN2C^ΔCTD receptors (Q00961 20-842, stated change not applied, other chains not shown): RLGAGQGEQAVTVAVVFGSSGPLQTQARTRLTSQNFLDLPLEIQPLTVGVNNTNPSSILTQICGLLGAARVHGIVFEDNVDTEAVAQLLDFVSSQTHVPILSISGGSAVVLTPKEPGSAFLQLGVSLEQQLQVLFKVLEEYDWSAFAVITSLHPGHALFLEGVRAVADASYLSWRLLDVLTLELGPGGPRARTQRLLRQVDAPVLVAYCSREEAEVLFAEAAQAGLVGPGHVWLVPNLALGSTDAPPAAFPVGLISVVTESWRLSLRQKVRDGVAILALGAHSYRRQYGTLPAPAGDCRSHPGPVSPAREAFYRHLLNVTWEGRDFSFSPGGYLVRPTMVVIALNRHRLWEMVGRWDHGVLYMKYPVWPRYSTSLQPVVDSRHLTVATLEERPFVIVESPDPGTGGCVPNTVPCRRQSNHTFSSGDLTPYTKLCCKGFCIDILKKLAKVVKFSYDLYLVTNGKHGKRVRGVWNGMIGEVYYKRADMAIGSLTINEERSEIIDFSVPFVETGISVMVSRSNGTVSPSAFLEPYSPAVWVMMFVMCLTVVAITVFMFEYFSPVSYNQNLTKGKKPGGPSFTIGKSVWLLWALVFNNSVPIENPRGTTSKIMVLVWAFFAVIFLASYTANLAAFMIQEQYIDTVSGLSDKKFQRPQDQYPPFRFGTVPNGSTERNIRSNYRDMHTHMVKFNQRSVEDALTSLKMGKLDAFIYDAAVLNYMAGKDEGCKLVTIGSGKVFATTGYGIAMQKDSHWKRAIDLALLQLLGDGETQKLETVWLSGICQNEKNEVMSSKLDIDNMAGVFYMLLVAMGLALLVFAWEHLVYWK

SMILES: CC(C)CCCc1ccc2cc(C(=O)O)ccc2c1 [UBP684]
- change of GluN1-GFP fluorescence lifetime (movement of the GluN1 CTD) [1]: significant increase
- effect of PKC activation by PMA on PAM activity ([2]; 2 µM PMA for 10 minutes, 50 µM UBP684, 100 µM PS (Fig. 7G, H)): increased
- % potentiation of agonist-evoked current ([2]; 50 µM compound, 10 µM L-glutamate/10 µM glycine (Fig. 1C)): 27 ± 5%
- reduction of potentiation by GluN2A CTD deletion compared to wildtype ([2]; 50 µM compound, compared to wildtype): approximately 50%
- % potentiation of agonist-evoked current [3]: 5 ± 3%
- effect of EGTA injection on potentiation/modulation (GluN1/GluN2C receptors): no significant effect
- % potentiation of agonist-evoked current [4]: 19 ± 7%
- effect of PKC activation by PMA on PAM activity (GluN1/GluN2A receptors; [11]): larger % potentiation
- effect of PKA activation on % potentiation (GluN1/GluN2A receptors; [12]): unchanged
- % potentiation of agonist response (GluN1/GluN2A receptors; 50 µM compound, H2O-injected control oocytes (Fig. 6A)): 47 ± 13%
- % potentiation of agonist-evoked current (GluN1/GluN2A receptors; [13]): 24 ± 5%
- % potentiation of agonist response (GluN1/GluN2A receptors; 50 µM compound, oocytes injected with 5 mM EGTA (Fig. 6A)): 9 ± 3%
- % potentiation of agonist response (GluN1/GluN2A receptors; 50 µM compound, un-injected control oocytes (Fig. 6A)): 54 ± 5%
- % potentiation of agonist-evoked current [5]: 74.4 ± 7.0%
- effect of PKC activation by PMA on PAM activity (GluN1/GluN2B receptors; [11]): larger % potentiation
- effect of PKA activation on % potentiation (GluN1/GluN2B receptors; [12]): unchanged
- % potentiation of agonist response (GluN1/GluN2B receptors; 50 µM compound, H2O-injected control oocytes (Fig. 6B)): 45 ± 5%
- % potentiation of agonist-evoked current (GluN1/GluN2B receptors; [13]): 33 ± 4%
- % potentiation of agonist response (GluN1/GluN2B receptors; 50 µM compound, oocytes injected with 5 mM EGTA (Fig. 6B)): 28 ± 2%
- % potentiation of agonist response (GluN1/GluN2B receptors; 50 µM compound, un-injected control oocytes (Fig. 6B)): 48 ± 4%
- % inhibition of agonist-evoked current [6]: 20 ± 3%
- % potentiation of agonist-evoked current [7]: 23 ± 4%
- reduction of potentiation by GluN2D CTD deletion compared to wildtype [8]: approximately 50%
- % potentiation of agonist-evoked current [9]: 44 ± 8%
- % potentiation of agonist-evoked current [10]: 3 ± 2%
- effect of EGTA injection on potentiation/modulation (GluN1/GluN2D receptors): no significant effect
